Columns and labels:
Type in all cases: functional
Candida albicans [1] = assay: Antimicrobial activity against azole-resistant Candida albicans isolate CA10 assessed as growth at 0.125 ug/ml co-treated with 0.031 ug/ml calcineurin signaling inhibitor tacrolimus after 48 hrs by microdilution checkboard technique relative to control; parameters: scale not given: the % may be the effect or the level left
Summary of the method: (§1)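 Checkerboard microdilution in RPMI 1640 (pH 7.0, 2% dextrose, 0.165 M MOPS). Azole dilutions run along columns and FK506 along rows, at 4× final concentration. Final inoculum 2.5 × 10^3 CFU/ml from Sabouraud-subcultured cells. Incubated 35°C for 48 h; OD read at 492 nm. Background from microorganism-free plates subtracted. Growth % = well OD / drug-free well OD. Triplicate on different days, values averaged.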

Candida albicans [2] = assay: Antimicrobial activity against azole-resistant Candida albicans isolate CA10 assessed as growth at 0.125 ug/ml co-treated with 0.016 ug/ml calcineurin signaling inhibitor tacrolimus after 48 hrs by microdilution checkboard technique relative to control; parameters: scale not given: the % may be the effect or the level left
Summary of the method: (§2)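 Checkerboard microdilution in MOPS-buffered RPMI 1640 (pH 7.0, 2% dextrose). Final ranges: azole 0.125–128 μg/ml (FLC) or 0.008–8 μg/ml (ITR, VRC), tacrolimus 0.002–0.125 μg/ml; solvent 1% in single-drug wells. Inoculum 2.5 × 10^3 CFU/ml, 35°C, 48 h. Growth % = background-subtracted OD492 of each well / drug-free well. Triplicate on different days.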

Candida albicans [3] = assay: Antimicrobial activity against azole-resistant Candida albicans isolate CA10 assessed as growth at 1 ug/ml cotreated with 0.016 ug/ml calcineurin signaling inhibitor tacrolimus after 48 hrs by microdilution checkerboard technique relative to control; parameters: scale not given: the % may be the effect or the level left; summary of the method: as §2
Candida albicans [4] = assay: Antimicrobial activity against azole-resistant Candida albicans isolate CA10 assessed as growth at 0.5 ug/ml cotreated with 0.002 ug/ml calcineurin signaling inhibitor tacrolimus after 48 hrs by microdilution checkerboard technique relative to control; parameters: scale not given: the % may be the effect or the level left; summary of the method: as §2
Candida albicans [5] = assay: Antimicrobial activity against azole-resistant Candida albicans isolate CA10 assessed as growth at 8 ug/ml cotreated with 0.002 ug/ml calcineurin signaling inhibitor Tacrolimus after 48 hrs by microdilution checkboard technique relative to control; parameters: scale not given: the % may be the effect or the level left
Summary of the method: (§3)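 CA10 in RPMI 1640 with 2% dextrose and 0.165 M MOPS, pH 7.0. Checkerboard used twofold dilutions, with azole alone in row H and the drug-free growth control in well H1. Final inoculum was 2.5 × 10^3 CFU/ml, incubated 35°C for 48 h, with OD read at 492 nm. Growth % = background-subtracted well OD / drug-free well OD. Run in triplicate on different days.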

Candida albicans [6] = assay: Antimicrobial activity against azole-resistant Candida albicans isolate CA10 assessed as growth at 64 ug/ml co-treated with 0.002 ug/ml calcineurin signaling inhibitor tacrolimus after 48 hrs by microdilution checkboard technique relative to control; parameters: scale not given: the % may be the effect or the level left; summary of the method: as §3
Candida albicans [7] = assay: Antimicrobial activity against azole-resistant Candida albicans isolate CA10 assessed as growth at 0.125 ug/ml after 48 hrs by microdilution checkerboard technique relative to control; summary of the method: as §2
Candida albicans [8] = assay: Antimicrobial activity against azole-resistant Candida albicans isolate CA10 assessed as growth at 1 ug/ml cotreated with 0.008 ug/ml calcineurin signaling inhibitor Tacrolimus after 48 hrs by microdilution checkboard technique relative to control; parameters: scale not given: the % may be the effect or the level left; summary of the method: as §2
Candida albicans [9] = assay: Antimicrobial activity against azole-resistant Candida albicans isolate CA10 assessed as growth at 8 ug/ml co-treated with 0.008 ug/ml calcineurin signaling inhibitor tacrolimus after 48 hrs by microdilution checkboard technique relative to control; parameters: scale not given: the % may be the effect or the level left; summary of the method: as §3
Candida albicans [10] = assay: Antimicrobial activity against azole-resistant Candida albicans isolate CA10 assessed as growth at 0.25 ug/ml cotreated with 0.004 ug/ml calcineurin signaling inhibitor Tacrolimus after 48 hrs by microdilution checkboard technique relative to control; parameters: scale not given: the % may be the effect or the level left; summary of the method: as §1
Candida albicans [11] = assay: Antimicrobial activity against azole-resistant Candida albicans isolate CA10 assessed as growth at 16 ug/ml co-treated with 0.004 ug/ml calcineurin signaling inhibitor tacrolimus after 48 hrs by microdilution checkboard technique relative to control; parameters: scale not given: the % may be the effect or the level left; summary of the method: as §2
Candida albicans [12] = assay: Antimicrobial activity against azole-resistant Candida albicans isolate CA10 assessed as growth at 64 ug/ml cotreated with 0.004 ug/ml calcineurin signaling inhibitor Tacrolimus after 48 hrs by microdilution checkboard technique relative to control; parameters: scale not given: the % may be the effect or the level left; summary of the method: as §3
Candida albicans [13] = assay: Antimicrobial activity against azole-resistant Candida albicans isolate CA10 assessed as growth at 0.25 ug/ml after 48 hrs by microdilution checkerboard technique relative to control; summary of the method: as §1
Candida albicans [14] = assay: Antimicrobial activity against azole-resistant Candida albicans isolate CA10 assessed as growth at 0.016 ug/ml after 48 hrs by microdilution checkerboard technique relative to control; summary of the method: as §2
Candida albicans [15] = assay: Antimicrobial activity against azole-resistant Candida albicans isolate CA10 assessed as growth at 0.004 ug/ml after 48 hrs by microdilution checkerboard technique relative to control; summary of the method: as §2
Candida albicans [16] = assay: Antimicrobial activity against azole-resistant Candida albicans isolate CA10 assessed as growth at 0.002 ug/ml after 48 hrs by microdilution checkerboard technique relative to control; summary of the method: as §2
Candida albicans [17] = assay: Antimicrobial activity against azole-susceptible Candida albicans isolate CA5 co-treated with calcineurin signaling inhibitor tacrolimus after 48 hrs by microdilution checkerboard technique; details: isolate CA5, 48 h
Summary of the method: (§4)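 Checkerboard microdilution in MOPS-buffered RPMI 1640 (pH 7.0, 2% dextrose) with 2.5 × 10^3 CFU/ml for 48 h at 35°C. Final FK506 was 0.002–0.125 μg/ml. Azole finals were FLC 0.125–128 μg/ml, and ITR and VRC 0.008–8 μg/ml. MIC80 is an 80% OD492 decrease vs drug-free control. Interaction was scored by FICI (synergy ≤0.5, antagonism >4) and by ΔE from triplicates.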

Candida albicans [18] = assay: Antimicrobial activity against azole-susceptible Candida albicans isolate CA8 co-treated with calcineurin signaling inhibitor tacrolimus after 48 hrs by microdilution checkerboard technique; details: isolate CA8, 48 h; summary of the method: as §4
Candida albicans [19] = assay: Antimicrobial activity against azole-susceptible Candida albicans isolate CA129 co-treated with calcineurin signaling inhibitor tacrolimus after 48 hrs by microdilution checkerboard technique; details: isolate CA129, 48 h; summary of the method: as §4
Candida albicans [20] = assay: Antimicrobial activity against azole-resistant Candida albicans isolate CA15 cotreated with calcineurin signaling inhibitor Tacrolimus after 48 hrs by microdilution checkerboard technique; details: isolate CA15, 48 h; summary of the method: as §4
Candida albicans [21] = assay: Antimicrobial activity against azole-resistant Candida albicans isolate CA135 cotreated with calcineurin signaling inhibitor Tacrolimus after 48 hrs by microdilution checkerboard technique; details: isolate CA135, 48 h; summary of the method: as §4
Candida albicans [22] = assay: Antimicrobial activity against azole-resistant Candida albicans isolate CA10 assessed as growth at 2 ug/ml cotreated with 0.125 ug/ml calcineurin signaling inhibitor tacrolimus after 48 hrs by microdilution checkerboard technique relative to control; parameters: scale not given: the % may be the effect or the level left; summary of the method: as §2
Candida albicans [23] = assay: Antimicrobial activity against azole-resistant Candida albicans isolate CA10 assessed as growth at 8 ug/ml cotreated with 0.125 ug/ml calcineurin signaling inhibitor Tacrolimus after 48 hrs by microdilution checkboard technique relative to control; parameters: scale not given: the % may be the effect or the level left; summary of the method: as §3
Candida albicans [24] = assay: Antimicrobial activity against azole-resistant Candida albicans isolate CA10 assessed as growth at 64 ug/ml co-treated with 0.125 ug/ml calcineurin signaling inhibitor tacrolimus after 48 hrs by microdilution checkboard technique relative to control; parameters: scale not given: the % may be the effect or the level left; summary of the method: as §3

OC(Cn1cncn1)(Cn1cncn1)c1ccc(F)cc1F [FLUCONAZOLE]
Activity (Candida albicans [1]): 36% | Activity (Candida albicans [2]): 38% | Activity (Candida albicans [3]): 24% | Activity (Candida albicans [4]): 55% | Activity (Candida albicans [5]): 38% | Activity (Candida albicans [6]): 28% | Activity (Candida albicans [7]): 75% | Activity (Candida albicans [8]): 25% | Activity (Candida albicans [9]): 28% | Activity (Candida albicans [10]): 42% | Activity (Candida albicans [11]): 35% | Activity (Candida albicans [12]): 27% | Activity (Candida albicans [13]): 63% | Activity (Candida albicans [14]): 96% | Activity (Candida albicans [15]): 99% | Activity (Candida albicans [16]): 97% | MIC (Candida albicans [17]): 0.25 µg/mL | MIC (Candida albicans [18]): 66 µg/mL | MIC (Candida albicans [19]): 0.25 µg/mL | MIC (Candida albicans [20]): 0.5 µg/mL | MIC (Candida albicans [21]): 0.25 µg/mL | Activity (Candida albicans [22]): 12% | Activity (Candida albicans [23]): 2% | Activity (Candida albicans [24]): 0%

Reference: ChEMBL document CHEMBL1151472, “In vitro interactions between tacrolimus and azoles against Candida albicans determined by different methods” (2008)
